Settings in all cases: in vivo
The test system of data set [1] is Rattus norvegicus. The data set is described as follows: Tmax as total radioactivity in female Sprague-Dawley rat plasma at 10 mg/kg, po administered as single dose via gavage by LC-MS/MS analysis. Also noted: dose 10 mg/kg, dosed compound name [14C]lixivaptan, route oral. The class given is ADME, organism-based. The method, boiled down: (§1)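 Jugular-vein cannulated SD rats (5/gender) given gavage [14C]drug 10 mg/kg in pluronic F68/water; K2EDTA blood 0.25-168 h with donor blood replacement. Parent by validated LC-MS/MS, radioactivity by LSC; Tmax observed; t1/2 = 0.693/kel by terminal log-linear regression.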

In data set [2] the test system is Rattus norvegicus. The data set is described as follows: Total Drug recovery in female Sprague-Dawley rat at 10 mg/kg, po administered as single dose via gavage measured after 168 hrs by liquid scintillation counting. The class given is ADME, organism-based. Also noted: dose 10 mg/kg, dosed compound name [14C]lixivaptan, route oral. An outline of the steps: (§2)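 Intact SD rats (3/gender) dosed by gavage with [14C]drug 10 mg/kg (10 ml/kg, pluronic F68/water), housed in metabolism cages; urine and feces at 0-8, 8-24 h, then every 24 h to 7 days. Urine counted by LSC; feces homogenized 20% w/w in water, combusted, trapped CO2 counted; cage wash/debris included; % of dose.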

A short description of data set [3]: Drug recovery in feces of male beagle dog at 10 mg/kg, po administered as single dose via gavage measured after 168 hrs by liquid scintillation counting. The class given is ADME, organism-based, Canis lupus familiaris. Set-up: dose 10 mg/kg, dosed compound name [14C]lixivaptan, route oral. The method, boiled down: (§3)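 Four male beagles got 10 mg/kg (2 ml/kg) [14C]drug suspension (5.0 mg/ml, pluronic F68/water, 1.04 µCi/mg) by gavage. Urine and feces collected over dry ice at 0-8, 8-24 h, then every 24 h to 7 days; urine by LSC, fecal homogenates combusted then LSC; cage wash/debris included; % of dose.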

For data set [4], the system named is Homo sapiens. The data set is described as follows: Drug level in human plasma at 100 mg, po administered as single dose measured after 24 hrs by liquid scintillation counting. The format is ADME, organism-based. Set-up: dosed compound name [14C]lixivaptan. The method, boiled down:
(§4)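 Healthy male volunteers fasted ≥10 h, given single oral 100 mg (200 µCi) [14C]drug as two 50-mg capsules with 250 ml water. Plasma (from ~50 ml blood) at 0.5, 2, 4, 8, 12, 24, 36 h, profiled per subject. Acetonitrile extraction, C18 radio-HPLC with 0.2% formic acid acetonitrile/water gradient, on-line radioactivity detection as % plasma radioactivity; ng-equiv/ml from % × total radioactivity.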

Data set [5] in a line: Drug recovery in urine of human at […], po administered as single dose measured after 168 hrs by liquid scintillation counting. The format is ADME, organism-based. Also noted: dosed compound name [14C]lixivaptan, route oral. An outline of the steps: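 Healthy male volunteers given single oral 100 mg (200 µCi) [14C]drug capsules after ≥10 h fast. Urine at 0-4, 4-8, 8-12, 12-24 h then 24-h intervals; feces as passed, to 168 h. Urine LSC; feces homogenized in water, combusted, LSC; % of dose.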

A short description of data set [6]: Drug recovery in bile of bile duct-cannulated male Sprague-Dawley rat at 10 mg/kg, po administered as single dose via gavage measured from 0 to 48 hrs by liquid scintillation counting. The format is ADME, organism-based. Set-up: dose 10 mg/kg, dosed compound name [14C]lixivaptan, route oral. The method, boiled down:
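Bile-duct cannulated SD rats (n=5) got single gavage of [14C]drug 10 mg/kg as pluronic F68/water suspension. Bile collected on wet ice at 0-4, 4-8, 8-24, 24-48 h; drinking water supplemented with bile salts and electrolytes. Duplicate aliquots counted by liquid scintillation; expressed as % of dose.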

Data set [7] in a line: Drug recovery in feces of male Sprague-Dawley rat at 10 mg/kg, po administered as single dose via gavage measured after 168 hrs by liquid scintillation counting. The class given is ADME, organism-based. Also noted: dose 10 mg/kg, dosed compound name [14C]lixivaptan, route oral. The method, boiled down:
as §2

Data set [8] deals with Homo sapiens. The data set is described as follows: Drug level in human plasma at 100 mg, po administered as single dose measured after 2 hrs by liquid scintillation counting. The format is ADME, organism-based. Also noted: dosed compound name [14C]lixivaptan. The method, boiled down:
as §4

Data set [9] deals with Canis familiaris. The data set is described as follows: Total Drug recovery in male beagle dog at 10 mg/kg, po administered as single dose via gavage measured after 168 hrs by liquid scintillation counting. The class given is ADME, organism-based, Canis lupus familiaris. Also noted: dose 10 mg/kg, dosed compound name [14C]lixivaptan, route oral. An outline of the steps:
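Four male dogs, fasted 18 h, given [14C]drug by gavage as a 5.0 mg/ml suspension in pluronic F68/deionized water (2 ml/kg, 1.04 μCi/mg), followed by a 10 ml water rinse. Urine and feces collected frozen over dry ice at 0-8, 8-24 h, then every 24 h for 7 days. Feces combusted before LSC; total includes cage wash/debris.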

In data set [10] the test system is Canis familiaris. Briefly: Drug level in beagle dog plasma at 10 mg/kg, po administered as single dose measured after 24 hrs by liquid scintillation counting. The format is ADME, organism-based, Canis lupus familiaris. Set-up: dose 10 mg/kg, dosed compound name [14C]lixivaptan, route oral. An outline of the steps: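 Four male beagles fasted 18 h were gavaged once with [14C]lixivaptan at 10 mg/kg (2 ml/kg). The 5.0 mg/ml suspension was in deionized water with pluronic F68 (1.04 µCi/mg). Jugular K2EDTA plasma was taken at 2, 8 and 24 h and extracted twice with 2 volumes of acetonitrile. Profiling used C18 radio-HPLC (ammonium formate/acetonitrile gradient) with on-line flow scintillation detection. Each peak is reported as percent of plasma radioactivity.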

Data set [11] deals with Canis familiaris. The data set is described as follows: Cmax as total radioactivity in male beagle dog plasma at 10 mg/kg, po administered as single dose by LC-MS/MS analysis. The class given is ADME, organism-based, Canis lupus familiaris. Also noted: dose 10 mg/kg, dosed compound name [14C]lixivaptan, route oral. The method, boiled down: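 Four male beagles were fasted 18 h and gavaged once with 10 mg/kg (2 ml/kg) [14C]lixivaptan as a 5.0 mg/ml water/pluronic F68 suspension. Jugular K2EDTA blood was sampled from 0.25 to 168 h. Plasma total radioactivity was counted by LSC as ng-equiv/ml and lixivaptan by validated LC-MS/MS. Noncompartmental Cmax, t1/2 and trapezoidal AUC were derived.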

Data set [12] deals with Rattus norvegicus. The data set is described as follows: AUC (0 to 24 hrs) in female Sprague-Dawley rat at 10 mg/kg, po administered as single dose via gavage. The format is ADME, organism-based, Plasma. Also noted: time < 24 hr, dose 10 mg/kg, dosed compound name [14C]lixivaptan, route oral. The method, boiled down: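 Sprague-Dawley rats (9/gender) were fasted 18 h and gavaged once with [14C]lixivaptan at 10 mg/kg (10 ml/kg), about 29.8 µCi/mg, suspended in deionized water with pluronic F68. Plasma came by cardiac puncture under isoflurane at 1, 8 and 24 h (3/gender/time) and was extracted twice with 2 volumes of acetonitrile. C18 radio-HPLC with a flow scintillation detector gave percent of plasma radioactivity per peak.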

Data set [13] concerns Homo sapiens. Briefly: Drug level in human plasma at 100 mg, po administered as single dose measured after 4 hrs by liquid scintillation counting. The class given is ADME, organism-based. Set-up: dosed compound name [14C]lixivaptan. The method, boiled down:
as §4

Data set [14] can be described thus: Drug recovery in urine of male beagle dog at 10 mg/kg, po administered as single dose via gavage measured after 168 hrs by liquid scintillation counting. The format is ADME, organism-based, Canis lupus familiaris. Set-up: dose 10 mg/kg, dosed compound name [14C]lixivaptan, route oral. An outline of the steps:
as §3

Data set [15] concerns Rattus norvegicus. The data set is described as follows: AUC(0 to infinity) as total radioactivity in female Sprague-Dawley rat plasma at 10 mg/kg, po administered as single dose via gavage […]. The class given is ADME, organism-based. Also noted: time infinity, dose 10 mg/kg, dosed compound name [14C]lixivaptan, route oral. An outline of the steps: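 Jugular-cannulated Sprague-Dawley rats (5/gender) were fasted 18 h and gavaged once with 10 mg/kg [14C]lixivaptan suspended in water/pluronic F68. K2EDTA blood was taken at 0.25–168 h, with donor blood replaced from 1 h on. Total radioactivity was read by LSC (ng-equiv/ml) and parent by validated LC-MS/MS. Noncompartmental Cmax, log-linear kel and trapezoidal AUC followed.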

Data set [16] deals with Rattus norvegicus. Briefly: Half life as total radioactivity in female Sprague-Dawley rat plasma at 10 mg/kg, po administered as single dose via gavage by LC-MS/MS analysis. The class given is ADME, organism-based. Set-up: dose 10 mg/kg, dosed compound name [14C]lixivaptan, route oral. An outline of the steps: as §1
Data set [17] has as its system Homo sapiens. The data set is described as follows: AUC(0 to infinity) as total radioactivity in human plasma at 100 mg, po administered as single dose by LC-MS/MS analysis. The class given is ADME, organism-based. Set-up: dose 100 mg, route oral, dosed compound name [14C]lixivaptan, time infinity. The method, boiled down: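 Fasted healthy males took one oral 100 mg (200 µCi) [14C]lixivaptan dose. Plasma was drawn from predose to 144 h. Total radioactivity was measured by LSC and converted to ng-equiv/ml via the dose specific activity; lixivaptan by validated LC-MS/MS. Noncompartmental analysis: Cmax observed; kel by log-linear regression; AUC0-t by linear trapezoid; extrapolation as Cest/kel.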

In general, Tmax refers to the time at which the peak concentration occurs. `Cc1ccc(F)cc1[14C](=O)Nc1ccc(C(=O)N2Cc3cccn3Cc3ccccc32)c(Cl)c1`: the Tmax in data set [1] stood at 1.4 h. In addition, the Radiolabel recovery is reported as 103% in data set [2]; 83.1% in data set [3]; 20.5% in data set [5]; 65.4% in [6]; 91% in data set [7]; 95.9% in [9]. In addition, the Radiolabel recovery in data set [14] is 7.95%. Moreover, the Compound recovery in [4] is reported as 5.5%; in data set [8], 13.4%; in data set [10] it was 7.4%; in data set [13] it was 8%. In addition, the Cmax in [11] is given as 3570 ngequiv/ml. The AUC was 5580 ng.Eq.hr/ml in data set [12], 37200 ng.Eq.hr/ml in data set [15] and 26200 ng.Eq.hr/ml in data set [17]. Also, in [16], the t1/2 came to 33.6 h.

The values above are taken from ChEMBL document CHEMBL3525987, “Assessment of exposure of metabolites in preclinical species and humans at steady state from the single-dose radiolabeled absorption, distribution, metabolism, and excretion studies: a case study” (Drug Metab Dispos, 2012).
